Tests used:
Rattus norvegicus [1] = assay: Minimum effective antagonist dose administered subcutaneously; type: functional; settings: sc, read-out: MED
How it was run: (§1)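 Male Wistar rats (200-220 g) had rectal temperature taken, then received the test drug sc in distilled water (1.0 mL/kg). After 30 min they got 8-OH-DPAT 0.16 mg/kg sc, and temperature was remeasured 30 min later. Change from basal was scored.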

[2] = biological target: 5-hydroxytryptamine receptor 1B (Rattus norvegicus, UniProt P28564); assay: Binding affinity at 5-hydroxytryptamine 1B receptor
Sequence of 5-hydroxytryptamine receptor 1B (P28564 whole entry): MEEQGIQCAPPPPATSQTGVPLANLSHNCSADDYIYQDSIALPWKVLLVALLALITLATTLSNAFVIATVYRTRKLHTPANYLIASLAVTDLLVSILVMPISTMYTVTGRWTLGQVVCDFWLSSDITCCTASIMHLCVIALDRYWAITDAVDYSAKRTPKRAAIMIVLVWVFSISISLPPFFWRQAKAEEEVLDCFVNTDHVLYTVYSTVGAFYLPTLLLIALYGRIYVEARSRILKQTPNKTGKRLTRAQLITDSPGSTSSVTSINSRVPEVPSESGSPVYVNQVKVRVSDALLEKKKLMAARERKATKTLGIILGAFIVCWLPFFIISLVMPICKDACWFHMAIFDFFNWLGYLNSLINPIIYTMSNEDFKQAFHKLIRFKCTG
How it was run: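 Rat frontal cortex membranes (1/40 wt/vol) were homogenized in 50 mM Tris pH 7.7 with pargyline, 4 mM CaCl2 and 0.1% ascorbic acid, then preincubated for 30 min at 37 °C. Labelled with 2.0 nM [3H]-5-HT, with 100 nM 8-OH-DPAT and 100 nM mesulergine masking 5-HT1A/5-HT2A sites; 5-CT defined nonspecific binding.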

[3] = biological target: T1, 5-hydroxytryptamine receptor 1A (Rattus norvegicus, UniProt P19327); assay: Binding affinity at 5-hydroxytryptamine 1A receptor
T1 sequence (P19327 whole entry): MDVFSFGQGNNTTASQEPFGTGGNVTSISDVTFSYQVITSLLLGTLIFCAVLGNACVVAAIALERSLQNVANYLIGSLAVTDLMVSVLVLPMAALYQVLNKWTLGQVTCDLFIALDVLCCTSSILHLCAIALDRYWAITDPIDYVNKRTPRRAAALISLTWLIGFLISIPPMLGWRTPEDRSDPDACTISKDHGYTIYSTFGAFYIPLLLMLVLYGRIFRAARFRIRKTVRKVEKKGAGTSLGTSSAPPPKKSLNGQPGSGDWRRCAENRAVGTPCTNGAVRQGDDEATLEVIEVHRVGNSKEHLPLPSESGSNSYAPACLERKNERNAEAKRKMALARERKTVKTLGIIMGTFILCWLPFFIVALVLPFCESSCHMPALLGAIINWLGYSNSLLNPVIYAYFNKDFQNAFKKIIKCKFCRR
How it was run: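 Rat hippocampal membranes (1/100 wt/vol) in 50 mM Tris pH 7.7 with 4 mM CaCl2, 0.1% ascorbic acid and pargyline. Membranes were spun at 25000g, preincubated 30 min at 37 °C and respun, then incubated with 0.4 nM [3H]-8-OH-DPAT for 30 min at 25 °C. 5-HT defined nonspecific binding, and samples were filtered on PEI-soaked GF/B. IC50 came from regression; pKi = −log[IC50/(1+[L]/Kd)].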

[4] = biological target: D(2) dopamine receptor (Rattus norvegicus) (UniProt P61169)
Sequence of D(2) dopamine receptor (Rattus norvegicus) (P61169 whole entry): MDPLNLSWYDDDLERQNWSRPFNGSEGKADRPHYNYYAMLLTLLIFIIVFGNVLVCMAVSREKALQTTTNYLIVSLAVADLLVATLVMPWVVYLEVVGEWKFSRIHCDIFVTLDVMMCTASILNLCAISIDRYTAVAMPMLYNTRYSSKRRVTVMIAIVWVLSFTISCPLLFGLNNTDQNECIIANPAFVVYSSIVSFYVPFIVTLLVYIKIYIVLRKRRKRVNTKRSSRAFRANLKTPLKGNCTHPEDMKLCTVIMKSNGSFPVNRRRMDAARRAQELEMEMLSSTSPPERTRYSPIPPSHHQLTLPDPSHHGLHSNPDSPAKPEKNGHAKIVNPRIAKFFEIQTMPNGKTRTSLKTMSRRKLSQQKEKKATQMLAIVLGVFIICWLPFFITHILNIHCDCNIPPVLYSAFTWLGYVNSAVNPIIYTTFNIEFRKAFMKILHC

Rattus norvegicus [5] = assay: Compound after subcutaneous administration was evaluated for antagonist activity against hypothermia induced by 8-hydroxy -DPAT in rat; type: functional; settings: sc, read-out: ID50 (the source's name); how it was run: as §1
Rattus norvegicus [6] = organism: Rattus norvegicus; assay: Maximum agonist effect (% effect) expressed relative to 8-hydroxy-DPAT (100%); type: functional
How it was run: (§2)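 In the rat rectal-temperature model (sc dosing, 8-OH-DPAT 0.16 mg/kg sc for antagonism), the maximal percentage of induced hypothermia (agonist) and of block of 8-OH-DPAT hypothermia (antagonist) was recorded. Each value is given with the dose at which it was reached.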

Rattus norvegicus [7] = assay: Minimum effective agonist dose administered subcutaneously; type: functional; settings: sc, read-out: MED
How it was run: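 Male Wistar rats (200-220 g) were given the test drug alone sc in water (1.0 mL/kg), with vehicle reinjected at 30 min. Rectal temperature change from basal was measured 60 min after the first injection. MED for hypothermia was set against vehicle by ANOVA with Dunnett's test, P < 0.05.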

[8] = Ratio of MED (agonist) to that of MED (antagonist) values.; type: functional
How it was run: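 The MED for inducing hypothermia alone was divided by the MED for blocking 8-OH-DPAT (0.16 mg/kg sc) hypothermia. Both MEDs came from sc dosing in male Wistar rats and were tested against vehicle by ANOVA with Dunnett's test, P < 0.05.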

Rattus norvegicus [9] = organism: Rattus norvegicus; assay: Maximum antagonist effect (% effect) expressed relative to 8-hydroxy-DPAT (100%); type: functional; how it was run: as §2
D(2) dopamine receptor = D(2) dopamine receptor (Rattus norvegicus, UniProt P61169); assay: In vitro binding affinity towards Dopamine receptor D2 in rat striatum was determined using [3H]-spiperone as radioligand; type: tissue-based
Sequence of D(2) dopamine receptor (P61169 whole entry): as above
How it was run: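 Rat striatal membranes (1/300 wt/vol), no preincubation, in 50 mM Tris pH 7.4 with CaCl2, ascorbic acid, 5 mM KCl, 1 mM MgCl2 and 120 mM NaCl. Ligand 0.2 nM [3H]spiperone, with 100 nM ketanserin masking 5-HT2A sites; raclopride defined nonspecific binding. Incubation 30 min at 37 °C, then filtration. pKi derived from regression-based IC50.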

Row | Structure (SMILES) | minimal effective dose (Rattus norvegicus [1]) [mg/kg] | Ki [2] [µM] | Ki [3] [µM] | ID50 [4] [mg/kg] | ED50 (Rattus norvegicus [5]) [mg/kg] | Max effect (Rattus norvegicus [6]) [%] | minimal effective dose (Rattus norvegicus [7]) [mg/kg] | Ratio [8] | Max effect (Rattus norvegicus [9]) [%] | Ki (D(2) dopamine receptor) [µM]
1 | COc1cc2c(cc1OC)C(CCN1CCN(c3cccc4c3OCCO4)CC1)C2 (stereo not given) | 1.25 | 0.794 | 0.00316 | > 40 | 1.41 | 4 | > 40 | > 32 | 96 | –
2 | C1=C(CCN2CCN(c3cccc4c3OCCO4)CC2)c2ccccc2CCC1 | 2.5 | 0.38 | 0.00316 | 40 | 5.02 | 33 | > 40 | > 16 | 55 | –
3 | COc1ccccc1N1CCN(CCN2C(=O)CC3(CCCC3)CC2=O)CC1 [BMY-7378] | 1.25 | > 10 | – | 0.65 | 1.6 | 53 | 2.5 | – | 64 | 0.0174
4 | c1ccc2c(c1)CC2CCCN1CCN(c2cccc3c2OCCO3)CC1 (stereo not given) | 0.16 | 0.646 | 0.000447 | 1.7 | 0.18 | 100 | 10 | 62.5 | 75 | –
5 | c1ccc2c(c1)CCC2CCCN1CCN(c2cccc3c2OCCO3)CC1 (stereo not given) | 0.16 | 0.204 | 0.000617 | > 40 | 0.29 | 100 | 10 | 62.5 | 81 | –
6 | c1ccc2c(c1)CC2CN1CCN(c2cccc3c2OCCCO3)CC1 (stereo not given) | 0.63 | – | 0.00794 | > 40 | 0.32 | 76 | > 10 | > 15.8 | 91 | –
7 | c1ccc2c(c1)CC2CN1CCN(c2cccc3ccoc23)CC1 (stereo not given) | 2.5 | 0.912 | 0.00794 | – | 1.12 | 15 | > 10 | > 4 | 96 | –
8 | C1=C(CCN2CCN(c3cccc4c3OCCO4)CC2)Cc2ccccc21 | 0.31 | 0.933 | 0.000537 | – | 0.36 | 76 | 10 | 32.2 | 81 | –
9 | c1ccc2c(c1)CC2CCN1CCN(c2cccc3c2OCCCO3)CC1 (stereo not given) | 1.25 | 0.562 | 0.00115 | 30 | 2.68 | 31 | 40 | 32 | 72 | –
10 | c1ccc2c(c1)CC2CN1CCN(c2cccc3c2OCCO3)CC1 (stereo not given) | 0.63 | 0.214 | 0.00178 | > 40 | 0.67 | 100 | 10 | 15.8 | 85 | –
11 | c1cc2c(c(N3CCNCC3)c1)OCCO2 [ELTOPRAZINE] | > 40 | – | – | – | > 40 | 100 | 2.5 | < 0.06 | 0 | –
12 | Clc1cccc2c1CC2CCCN1CCN(c2cccc3c2OCCO3)CC1 (stereo not given) | 0.63 | 1.1 | 0.00372 | 40 | 3.09 | 15 | > 10 | > 15.8 | 60 | –
13 | c1ccc2c(c1)CC(CN1CCN(c3cccc4c3OCCO4)CC1)C2 | 0.63 | 0.49 | 0.00282 | > 40 | 0.55 | 0 | > 10 | > 15.8 | 87 | –
14 | COc1ccc2c(c1)C(CCN1CCN(c3cccc4c3OCCO4)CC1)C2 (stereo not given) | 0.63 | 0.316 | 0.00126 | > 40 | 0.48 | 35 | 10 | 15.8 | 95 | –
15 | c1ccc2c(c1)CC2CCCN1CCN(c2cccc3c2OCCCO3)CC1 (stereo not given) | 0.16 | 0.617 | 0.000794 | – | 0.27 | 21 | > 2.5 | > 15.6 | 85 | –
16 | c1ccc2c(c1)CCCC2CCN1CCN(c2cccc3c2OCCO3)CC1 (stereo not given) | 0.16 | 0.708 | 0.00275 | 40 | 0.4 | 8 | > 2.5 | > 15.6 | 70 | –
17 | c1ccc2c(c1)CCCCC2CCN1CCN(c2cccc3c2OCCO3)CC1 (stereo not given) | 5 | 0.776 | 0.00661 | > 10 | 4.26 | 9 | > 10 | > 2 | 96 | –
18 | C1=C(CCN2CCN(c3cccc4c3OCCO4)CC2)c2ccccc2CC1 | 0.63 | 0.229 | 0.002 | > 40 | 0.4 | 14 | > 40 | > 63.5 | 100 | –
19 | c1ccc2c(c1)CC(CCCN1CCN(c3cccc4c3OCCO4)CC1)C2 | 0.63 | 1.86 | 0.00126 | > 40 | 0.47 | 40 | 40 | 63.5 | 70 | –
20 | COc1cc2nc(N3CCN(C(=O)c4ccco4)CC3)nc(N)c2cc1OC | – | – | – | > 10 | – | – | – | – | – | –
21 | Fc1cccc2c1CC2CN1CCN(c2cccc3c2OCCO3)CC1 (stereo not given) | 0.63 | 0.316 | 0.00178 | > 40 | 2.51 | 19 | > 10 | > 15.8 | 61 | –
22 | C1=C(CCN2CCN(c3cccc4c3OCCO4)CC2)c2ccccc2C1 | 0.63 | 0.251 | 0.000794 | > 40 | 0.45 | 21 | > 2.5 | > 4 | 94 | –
23 | c1ccc2c(c1)CC(CCN1CCN(c3cccc4c3OCCO4)CC1)C2 | 0.16 | 0.692 | – | 5.9 | 0.27 | 50 | 10 | 62.5 | 100 | –

From ChEMBL document CHEMBL1128459, “Characterization of potent and selective antagonists at postsynaptic 5-HT1A receptors in a series of N4-substituted arylpiperazines” (J Med Chem, 1995)
